SUMO1-SIM PPI = SUMO1-SIM interaction modulation; P63165; 0.33% of 360,000 active; SUMO1 binding to a labelled peptide, TR-FRET, 1 h; inhibition, % at 20 µM; AID 602429; in the data active means inhibition above about 37%
Target sequence (P63165 whole entry, looked up): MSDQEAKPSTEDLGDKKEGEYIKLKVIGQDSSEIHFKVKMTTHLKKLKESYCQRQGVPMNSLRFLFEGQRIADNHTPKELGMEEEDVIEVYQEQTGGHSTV
HKDC1 inhibitor = blocks human hexokinase HKDC1 activity; inhibition, % at 20 µM; AID 493160; 0.16% of 340,000 active; recombinant HKDC1, G6PDH/diaphorase resazurin coupled fluorescence;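 active means inhibition above about 35% when tested at 20 µM, limit read from the data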
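Assay system: in-house recombinant HK5 (HKDC1) enzyme. Input: HKDC1 at 5 µg/mL. Medium: Tris pH 8.0 buffer with MgCl2, Tween-20, BSA, BME. Dosing: single 20 µM dose. Schedule: 90 min reaction incubation at room temperature, dark. Signal: resazurin-to-resorufin fluorescence via G6PDH and diaphorase coupling, 525/613 nm. Controls: DMSO-enzyme wells negative, buffer-substituted wells positive.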
Scp-1 inhibitor = inhibitors of human Scp-1 phosphatase; 0.88% of 340,000 active; Recombinant Scp1, phosphopeptide, malachite green phosphate absorbance; inhibition, % at 20 µM;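 active means inhibition above about 50% at 20 µM, limit read from the data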
Target sequence (Q9GZU7 76-261 limits assumed): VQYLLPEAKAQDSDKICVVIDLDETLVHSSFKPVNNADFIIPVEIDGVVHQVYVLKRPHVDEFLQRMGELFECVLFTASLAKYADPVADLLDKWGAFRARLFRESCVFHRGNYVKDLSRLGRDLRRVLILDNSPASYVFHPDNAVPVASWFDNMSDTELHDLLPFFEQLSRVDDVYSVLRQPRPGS
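System: truncated SCP-1 phosphatase (76-261aa); medium: Tris acetate buffer pH 5.5 with MgCl2 and Tween-20; incubation: 45 min room-temperature reaction, 5 min colour, 30 min stabiliser; compound: single 20 µM dose, 1% DMSO; reagent: Phosphorylated 17-residue peptide substrate; read-out: % inhibition at 20 µM; technique: colorimetric free-phosphate detection, absorbance 630 nm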
DNMT1 inh = DNMT1 (human) enzyme inhibition | DNMT1 molecular beacon, Hinp1I cleavage, fluorescence | inhibition (reported as % activation of signal), % at 10 µM | AID 588458 | 0.83% of 360,000 active; in the data active means inhibition above about 50%
STEP block = blocks human striatal-enriched tyrosine phosphatase; 0.25% of 360,000 active; inhibition, % at 20 µM; P54829; recombinant STEP, OMFP fluorogenic substrate, fluorescence;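 active means inhibition at 20 µM, scaled per plate between control wells, above about 37%, limit read from the data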
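Assay system: isolated STEP enzyme / Timing: 20 min at room temperature, dark / Doses: 20 µM, 1% DMSO / Technique: fluorescence intensity, excitation 480 nm, emission 540 nm / Reagent: fluorogenic phosphatase substrate OMFP at 25 µM final / Measure: percent inhibition scaled to no-enzyme and uninhibited-enzyme controls, plate-pattern corrected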
LMPTP inh = LMPTP (human) inhibition; P24666; recombinant LMPTP-A, OMFP fluorogenic substrate, fluorescence intensity; inhibition, % at 20 µM; 0.22% of 360,000 active; AID 651560;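 active means compounds that cut the enzyme signal by at least half of the control window in the single-dose screen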
Target sequence (P24666 whole entry, looked up): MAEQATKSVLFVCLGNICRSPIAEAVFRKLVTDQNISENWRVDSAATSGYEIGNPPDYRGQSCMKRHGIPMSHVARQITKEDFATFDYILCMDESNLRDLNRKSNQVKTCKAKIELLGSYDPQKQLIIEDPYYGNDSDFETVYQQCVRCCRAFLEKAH
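Test system: LMPTP-A, protein tyrosine phosphatase of low molecular weight; Input: 0.625 nM enzyme; Incubation: 50 min dark incubation at room temperature; Signal: endpoint fluorescence intensity from OMFP dephosphorylation; Read-out basis: % inhibition versus control wells.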
Beacon interf DR = beacon fluorescence artifact, dose response counter-screen; IC50, µM; AID 602382; 200 tested, under 10 active; shares compounds with DNMT1 inh; molecular beacon fluorescence, spectral interference counter-screen; call rule not given here
DNMT1 confirm = confirmation of human DNMT1 inhibitors; shares compounds with DNMT1 inh; DNMT1 molecular beacon HinP1I cleavage, fluorescence; inhibition, % at 10 µM; 8% of 2,300 active;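 active means average inhibition of at least 30% in the single-concentration confirmation test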
DNMT1 interf = shows spectral interference in the DNMT1 beacon assay; shares compounds with DNMT1 inh; DNMT1 molecular beacon spectral interference counterscreen, fluorescence 485/520; activation (fluorescence interference), % at 10 µM; 1% of 2,300 active; AID 602387;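 active means activation of at least 30% at 10 µM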;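 further: DNMT1 catalytic domain with a HinP1I cleavage step and a FAM/dabcyl DNA beacon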
A number is an active result; 0 = inactive; - = not tested or not shown. Most compounds without a hit are left out; they make up all but 1.8% or so of the library.

SMILES	SUMO1-SIM PPI	HKDC1 inhibitor	Scp-1 inhibitor	DNMT1 inh	STEP block	LMPTP inh	DNMT1 confirm	DNMT1 interf	others
CCCn1c(=S)[nH]c2cc(C(=O)N3CCN(C4CCCCC4)CC3)ccc2c1=O	0	0	0	0	0	0	-	-
CSc1nsc(/C=C/Nc2ccc(C(=O)O)cc2)c1C#N	0	0	0	65.9	0	0	0	0
COc1ccc(Cc2c(C(C)(C)C)nc3ccc(C)cn23)c(C)c1	0	-	-	0	0	0	-	-
Cc1ccc(C(=O)N[C@H](C(=O)OCc2cc(=O)n3c(n2)sc2ccccc23)C(C)C)cc1	0	0	0	84	0	0	0	0
Cc1cc(C)n(-c2ccc(C(=O)N3CCN(S(=O)(=O)c4ccc(OC(F)(F)F)cc4)CC3)cc2)n1	0	-	-	0	0	0	-	-
C=CC[C@@H](CC(=O)N[C@@H](CO)Cc1ccccc1)C(=O)NC[C@@H](OC(=O)[C@@H](CC=C)Cc1ccc(F)cc1)c1ccccc1	0	0	0	66	0	0	0	0
Nc1c(N(CCC2=CCCCC2)C(=O)Cc2ccc(F)cc2)c(=O)[nH]c(=O)n1Cc1ccccc1	0	0	0	0	0	0	-	-
CSCCC(NC(=O)COc1ccccc1)C(=O)N(C)CC(=O)Nc1ccc(Cl)cc1 (centres undefined)	0	0	0	0	0	0	-	-
C/C(=N\NC(=O)c1ccc2c(c1)OCO2)c1ccc(O)cc1	0	0	0	81.0	0	0	0	0
Cn1c2ccccc2c2c(=O)oc3ccccc3c21	0	0	0	52	0	0	0	0	Beacon interf DR=0
C=C/C(C)=C/CC1C(=C)CCC2C(C)(C(=O)O)CCCC12C (centres undefined)	0	0	0	81	0	0	0	0
Nc1c(C(=O)C2CC2)sc2nc(-c3ccccc3)cc(C(F)(F)F)c12	0	0	0	67.6	0	0	50.9	37.5
Cc1cc(N/N=C/c2ccc(O)cc2)nc(NS(=O)(=O)c2ccccc2)n1	0	0	0	83	41	0	0	0
N#C/C(=C\c1ccc(-c2ccccc2Cl)o1)C(=O)Nc1nc2ccccc2s1	0	0	0	87.9	0	0	0	0
O=C(Nc1cccc(Oc2ccccc2)c1)c1ccc(-n2cncn2)c2ccoc12	0	-	-	0	0	0	-	-
O=C1C=C(O)CC(c2ccco2)C1 (centres undefined)	0	0	0	80	0	0	0	0
CSc1ccccc1NC(=O)c1cc(-c2cccnc2)nc2ccc(Br)cc12	0	0	0	56	0	0	0	0
COc1cc(OC)cc(-c2c(-c3cccs3)c3cc(-c4ccc(OCc5ccccc5)cc4)ccc3n2C)c1	0	0	0	52	0	0	0	0
C=C1CCC2C(C)(C(=O)O)CCCC2(C)C1CCC(CO)CCO (centres undefined)	0	-	-	0	0	0	-	-
CCN(C[C@H]1N[C@@](Cc2ccccc2)(C(=O)OC)[C@H]2C(=O)N(C)C(=O)[C@@H]12)S(=O)(=O)c1ccc(-c2ccccc2)cc1	0	0	0	0	0	0	-	-
CC1=NN(c2ccccc2)C(=O)C1/C=C1\NC(=S)NC1=O (centres undefined)	0	0	0	90	0	0	38	0	Beacon interf DR=0
CC1(C)Cc2c(C#N)c(NCCCO)nc(-c3ccccc3)c2CO1	0	0	0	66	0	0	0	0
CCC(C)NC(=O)COC(=O)c1ccccc1OCC(=O)Nc1ccc(Br)cc1 (centres undefined)	0	0	0	51	0	0	0	0
CCCC(C)NC(=O)c1ccc(F)cc1 (centres undefined)	0	0	0	0	0	0	-	-
COc1ccc(-c2noc([C@@H]3O[C@H](CO)[C@H](O)[C@H](O)[C@H]3O)n2)cc1OC	0	-	-	0	0	0	-	-
SMILES	SUMO1-SIM PPI	HKDC1 inhibitor	Scp-1 inhibitor	DNMT1 inh	STEP block	LMPTP inh	DNMT1 confirm	DNMT1 interf	others
COc1ccc(C(=O)Nc2ccc(NC(=O)c3cccs3)cc2)cc1[N+](=O)[O-]	0	0	0	0	0	0	0	0
CCN1C(=O)[C@H]2[C@@H](c3ccc(-c4cccc(Cl)c4)c(OC)c3)N[C@@](Cc3ccccc3)(C(=O)OC)[C@H]2C1=O	0	0	0	111.7	0	0	0	0
C[C@H]1CCCCO[C@H](CN(C)Cc2ccccc2)[C@@H](C)CN([C@@H](C)CO)C(=O)c2cc(NC(=O)CCC(F)(F)F)ccc2O1	0	-	-	65	0	0	0	0
O=C(CCc1nc2ccccc2c(=O)[nH]1)Nc1nnc(SCc2ccccc2)s1	0	0	0	66.5	0	0	0	0
CCN(CC)c1nc(N)c2c(N)nc(OC)cc2c1C#N	52.3	0	0	81.4	0	0	0	0
Cc1noc(C)c1CCC(=O)N1CCCC(N2CCN(c3ccc(F)cc3)CC2)C1 (centres undefined)	0	0	0	86	0	0	0	0
CCN(CC)C(=O)c1ccc2c(=O)n(Cc3ccc4c(c3)OCO4)c(=S)[nH]c2c1	0	0	0	0	0	0	-	-
Cc1cccc(NC(=O)CSc2nnc(-c3ccco3)c(-c3ccco3)n2)c1C	0	0	63	106	0	0	0	0
O=[N+]([O-])c1cccc(/C=C/c2nc(C=Nc3ccc4ccccc4c3)c(O)o2)c1	0	0	0	53	0	0	0	0
CCOC(=O)C(=NO)C1=CSC2=NNC(C)(C)N12	0	-	-	0	0	0	-	-
O=C(NCc1ccc(F)cc1F)[C@@H]1CCCN1C(=O)[C@@H]1CCCN1C(=O)c1ccccc1	0	-	-	-	-	0	-	-
C/C=C\C=C/C(=O)Nc1cccc(C2=NOC3(C2)C[C@H](C(N)=O)N(C(=O)CC)C3)c1 (some centres undefined)	0	0	0	0	0	0	-	-
O=C(Nc1ccc(Cl)cc1)c1cc(-c2cccs2)on1	0	0	0	50	0	0	0	0
CN(CCc1ccccc1)C(=O)c1[nH]c(C(F)(F)F)nc1-c1ccccc1	0	-	-	0	0	0	-	-
Cc1ccc(C(=O)NCCCNCCCNC(=O)c2ccc(C)nc2)cn1	0	0	0	0	0	0	-	-
Cc1ccc(CNC(=O)[C@H]2C[C@@H]2[C@H](NP(=O)(c2ccccc2)c2ccccc2)c2ccccc2)o1	0	0	0	71	0	0	0	0
Cc1cc(OC(C(=O)O)c2ccccc2)c2c(C)c(Cc3ccccc3)c(=O)oc2c1 (centres undefined)	0	0	0	87.6	0	0	0	0
CN(Cc1ccccc1)C(=O)C1(C)CCN1C(=O)Cc1ccc(Cl)cc1Cl (centres undefined)	0	-	-	0	0	0	-	-

Bioassay records: PubChem BioAssay, Sanford-Burnham Center for Chemical Genomics
